Screening results deposited in PubChem BioAssay by Johns Hopkins Ion Channel Center.
Most compounds without a hit are left out; they make up all but 3.5% or so of the library.
MrgX1 ag – human MrgX1 receptor agonism, primary screen. Q96LB2. MrgX1-HEK293 cells, Fluo-4 calcium fluorescence, agonist mode; active compounds read high. B-score at 10 µM. actives 0.44% (n = 310,000);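 active = calcium response B-score plate-corrected fluorescence ratio at least 3 library SD, with starting fluorescence B-score inside 5 SD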
Target sequence (Q96LB2 whole entry, looked up): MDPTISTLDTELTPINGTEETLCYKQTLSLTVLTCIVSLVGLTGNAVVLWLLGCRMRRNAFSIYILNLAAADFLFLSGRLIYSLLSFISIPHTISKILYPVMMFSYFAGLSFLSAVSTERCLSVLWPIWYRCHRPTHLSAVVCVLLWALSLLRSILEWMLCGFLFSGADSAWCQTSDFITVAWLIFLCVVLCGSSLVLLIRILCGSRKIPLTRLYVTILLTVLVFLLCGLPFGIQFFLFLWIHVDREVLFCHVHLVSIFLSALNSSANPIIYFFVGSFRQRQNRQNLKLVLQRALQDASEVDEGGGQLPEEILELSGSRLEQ
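System: HEK293 cells stably expressing human MrgX1 receptor; Dosing: test compound in the initial addition of three; Schedule: overnight plating, then 30 min 37 °C plus 30 min room-temperature dye loading; Detection: kinetic calcium dye fluorescence, Fluo-4 NW; Controls: per-plate positive and negative controls for Z′ factor.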
MrgX1 PAM – human MrgX1 positive allosteric modulation, primary screen; Q96LB2; MrgX1-HEK293, Fluo-4 calcium flux, FDSS; active compounds read high; B-score at 10 µM; actives 0.63% (n = 310,000); AID 588675;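 active = plate-corrected calcium response at least 3 library SD above typical, normal starting fluorescence, not activating the receptor alone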;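 note: compound read alongside a low EC10 to EC30 dose of BAM8-22 agonist; peak minus trough fluorescence over baseline measured at the second addition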
MrgX1 antag – human MrgX1 receptor antagonism, primary screen; B-score at 10 µM; MRGX1-HEK293 calcium flux, Fluo-4, BAM8-22 antagonism; active compounds read low; Q96LB2; actives 1.3% (n = 310,000);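 active = calcium-response B-score plate-corrected more than 3 library SD below zero, starting fluorescence within 5 deviations, no agonist response on first addition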;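 note: peak minus trough fluorescence over baseline after final BAM8-22 challenge near maximal dose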
RGS4 inh – human RGS4 inhibition | P49798 | HEK293 M3R/RGS4 inducible, Fluo-4 calcium flux; active compounds read high; triggered by carbachol at its EC20 | B-score at 10 µM | actives 0.45% (n = 310,000) | AID 463165;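 active = B-score, a plate-corrected calcium signal, over three deviations above library mean, with baseline fluorescence within five deviations of library mean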;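 note: RGS4 expression induced by doxycycline in cells with stable M3 receptor; B-score is computed from the integrated fluorescence ratio over baseline after carbachol; higher B-score means a larger calcium signal and so more RGS4 inhibition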
Target sequence (P49798 whole entry, looked up): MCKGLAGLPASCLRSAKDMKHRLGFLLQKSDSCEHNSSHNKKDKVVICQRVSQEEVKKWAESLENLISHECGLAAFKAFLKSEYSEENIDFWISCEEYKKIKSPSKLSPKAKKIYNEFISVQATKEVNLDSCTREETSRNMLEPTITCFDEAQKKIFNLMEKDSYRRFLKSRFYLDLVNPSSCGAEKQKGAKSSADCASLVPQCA
RGS4 pot – RGS4 potentiation or activation; actives 0.92% (n = 310,000); B-score at 10 µM; HEK293 M3R/inducible RGS4, carbachol calcium flux Fluo4; active compounds read low;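 active = B-score of the integrated calcium signal more than 4 SD below the library mean, with starting fluorescence not abnormally high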;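 note: negative B-score means reduced calcium response which marks RGS4 activation or potentiation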
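Reagent: ECmax carbachol challenge; Test system: M3R-expressing HEK293 line, RGS4 induced by doxycycline; Schedule: overnight RGS4 induction, 30 min dye load 37 °C, 20 min compound RT; Detection: calcium dye Fluo4 fluorescence; Read-out: Agonist-evoked peak-minus-minimum fluorescence over baseline, integrated ratio, B score.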
The depositor's hits bear a star; i = inactive; . = not tested or not shown.

SMILES	MrgX1 ag	MrgX1 PAM	MrgX1 antag	RGS4 inh	RGS4 pot
CCOc1cc(N2CCOCC2)c(OCC)cc1NC(=O)COC(=O)COc1ccc(C#N)cc1	i	i	-6.3*	i	i
COc1ccc(NC(=O)c2ccco2)c2ccccc12	i	i	i	i	i
Oc1cccc(C(Nc2nccs2)c2ccc3cccnc3c2O)c1 (stereo unspecified)	i	i	i	i	-7*
CCOC(=O)c1ccc(/C=C2/C=C(c3ccccc3)N(c3ccc(Cl)c(C(=O)O)c3)C2=O)cc1	40*	i	i	i	i
CN1C(=O)C(N=Nc2ccccc2C(=O)O)N(C)C1=S (stereo unspecified)	48*	i	i	i	i
Nc1nc2c(ncn2[C@H]2C[C@H](O)[C@@H](CO)O2)c(=O)[nH]1	i	i	i	i	i
Cc1ccoc1C(=O)Nc1cccc2ccccc12	i	i	i	i	i
O=C(/C=C/c1ccc(Br)cc1)c1ccco1	i	i	i	i	i
COc1cc(/C=C2/SC(=S)N(c3c(C)n(C)n(-c4ccccc4)c3=O)C2=O)ccc1O	36*	i	i	i	i
CC(=Nc1ccc(C)cc1)c1sc2ccccc2c1O	i	i	i	i	i
COc1ccc(Cl)cc1/C=C(\C#N)C(N)=O	30*	i	i	i	i
CCOCc1nnc(NC(=O)C2CC(=O)N(CCc3ccc(F)cc3)C2)s1 (stereo unspecified)	i	i	i	i	i
O=C(c1cccc(Br)c1)N1CCN(S(=O)(=O)N2CCCCC2)CC1	i	i	i	i	i
COCCNC(=O)C(=O)N/N=C(\C)CC(=O)Nc1ccc(Cl)cc1Cl	i	i	-6.4*	i	i
CCCc1cc(C(=O)Nc2ccc(C(=O)c3ccc(F)cc3)cc2)n(C)n1	i	i	-6.9*	i	i
CN(CCOc1ccc(Cl)c(Cl)c1)Cc1ccccc1	i	i	i	i	i
C/C(=N\NC(=S)NC1CCCCC1)c1ccc(Cl)c(Cl)c1	i	i	-4.9*	i	i
O=C1CC(NN2CCCCC2)C(=O)N1c1ccccc1 (stereo unspecified)	i	i	i	i	i
CCC1(CC)Cc2ccccc2C(C2=C(O)CC(C)(C)CC2=O)=N1	i	i	-4.8*	i	i
O=C1OCC2=C1C(c1ccc(F)cc1)CC(=O)N2c1ccccc1 (stereo unspecified)	i	i	i	i	-7.7*
CCN(CC)CCCNC(=O)C1c2ccccc2Oc2ccccc21	i	i	i	i	-7.3*
CCn1c(/C=C/c2cc[n+](C)cc2)nc2ccccc21	i	i	-5.9*	i	i
Cc1cccc(C)c1OCC(=O)Nc1ccccc1N1CCCCC1	i	7.4*	i	i	i
CCCOC(=O)c1ccc(Oc2coc3c(CN(CC)CC)c(O)ccc3c2=O)cc1	i	i	i	i	-8.6*
CCC(=O)c1cn([C@@H](CCC(OC)OC)CC(=O)OC(C)(C)C)cc1CC	i	i	i	i	i
SMILES	MrgX1 ag	MrgX1 PAM	MrgX1 antag	RGS4 inh	RGS4 pot
CCCOc1ccc(C(=O)NCc2ccco2)cc1	i	i	i	i	i
COc1ccc(C(=O)NCC2(c3ccccc3)CCCC2)c(OC)c1	i	10*	-10*	i	i
O=C(CCc1nnc2ccc(N3CCOCC3)nn12)Nc1ccc(F)cc1F	i	i	i	i	i
COc1ccc(-c2c(C#N)c(N)nc3sc(C(=O)c4ccccc4)c(N)c23)cc1	i	i	i	i	i
COc1ccc(OCC(=O)Nc2ccccc2N2CCCCC2)cc1	i	15*	i	i	i
CC(=O)NN1C(=O)/C(=C/c2ccc(Br)o2)SC1=S	i	7.1*	i	i	i
COc1cc(/C=C2/CC/C(=C/c3ccc(O)c(OC)c3)C2=O)ccc1O	58*	i	i	i	i
C=CCN1C(=O)/C(=C\C=C2\N(C)c3ccccc3C2(C)C)SC1=S	31*	i	i	i	i
C#CCSc1ncc(-c2ccccc2)cn1	i	i	-7.5*	i	i
COc1ccc(N2CCN(C(=S)Nc3ccccc3OC)CC2)cc1	i	i	i	i	i
COc1cc(N2C(=O)C=CC2=O)c(OC)cc1Cl	i	i	i	i	-7.1*
O=Nc1c(-c2ccccc2)cc2ccccn12	i	i	i	i	i
Cc1ccc2nc3sc(C(=O)Nc4ccc(N5CCOCC5)cc4)c(N)c3cc2c1	.	.	.	i	i
Cc1ccc(-n2ncc3c2CC(C)(C)CC3NC(=O)CCc2ccncc2)cc1 (stereo unspecified)	i	i	i	i	i
O=C(CSc1cn[nH]n1)Nc1nc2ccccc2s1	i	i	i	i	i
COc1cc2c(cc1OC)/C(=C/C(=O)c1ccc(OC)c([N+](=O)[O-])c1)NCC2	i	i	-4.6*	i	-7.3*
O=C(Nc1ccc(C(O)(C(F)(F)F)C(F)(F)F)cc1)c1ccc(Cl)c([N+](=O)[O-])c1	i	i	i	i	-8.8*
CN(C)c1cc[n+](CC(=O)Nc2ccc(Oc3ccccc3)cc2)cc1	i	i	i	i	-9.1*
CC/C(=N\N=C1\SC(C)C(=O)N1Cc1ccco1)c1ccccc1 (stereo unspecified)	i	12*	i	i	i
Cc1ccc(-n2c(SCC(=O)N3CCCCC3)nc(O)c(Cc3ccccc3)c2=O)cc1	i	i	i	i	i
COc1ccc(CCNC(=O)CSc2ccccc2)cc1OC	i	i	i	i	i
CCOc1cc(CNCc2cccs2)ccc1OCC(=O)NC(C)(C)C	i	i	i	i	i
